Test results reported in ChEMBL document CHEMBL3286099, “Synthesized quercetin derivatives stimulate melanogenesis in B16 melanoma cells by influencing the expression of melanin biosynthesis proteins MITF and p38 MAPK” (Bioorg Med Chem, 2014).
Active and inactive are the calls of the source. The rule behind the calls is not given here.

What was measured:
B16-F0 [1] = experiment: Extracellular melanogenesis-stimulating activity in mouse B16F0 cells at 12.5 uM after 72 hrs by spectrophotometry relative to control; format: functional
Method in brief: (§1)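 B16-F0 cells in DMEM with 10% FBS were seeded at 5.0 × 10⁴ cells/well and adhered for 24 h. They were treated for 72 h at 200–10 µM or 50–6.25 µM, depending on compound series. Absorbance of the collected culture medium at 510 nm gave extracellular melanin, expressed as % of DMSO-treated control. Experiments were done twice.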

[2] = Cytotoxicity against mouse B16F0 cells assessed as cell viability at 12.5 uM after 72 hrs by MTT assay; format: cell-based; conditions: read-out: Activity
Method in brief: (§2)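 B16-F0 cells were seeded at 5.0 × 10⁴ cells/well and allowed to adhere for 24 h at 37 °C. They were exposed for 72 h to compound at 200–10 µM or 50–6.25 µM, depending on compound series. MTT (5 mg/mL stock in PBS) was added for 4 h at 37 °C in 5% CO₂, then dissolved in isopropanol/0.04 N HCl and read at 590 nm. Viability is % of DMSO control; experiments were done twice.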

B16-F0 [3] = experiment: Extracellular melanogenesis-stimulating activity in mouse B16F0 cells at 25 uM after 72 hrs by spectrophotometry relative to control; format: functional; method in brief: as §1
[4] = Cytotoxicity against mouse B16F0 cells assessed as cell viability at 25 uM after 72 hrs by MTT assay; format: cell-based; conditions: read-out: Activity; method in brief: as §2
B16-F0 [5] = experiment: Intracellular melanogenesis-stimulating activity in mouse B16F0 cells at 6.25 uM after 72 hrs by spectrophotometry relative to control; format: functional
Method in brief: (§3)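 Cells were seeded at 5.0 × 10⁴ cells/well, adhered for 24 h, then treated with compound for 72 h. After a PBS wash, cells were lysed in 1 M NaOH at 100 °C for 30 min to solubilize melanin. Lysate absorbance at 405 nm served as the intracellular melanin index, expressed as % of DMSO control. Experiments were done twice.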

[6] = Cytotoxicity against mouse B16F0 cells assessed as cell viability at 6.25 uM after 72 hrs by MTT assay; format: cell-based; conditions: read-out: Activity; method in brief: as §2
B16-F0 [7] = experiment: Intracellular melanogenesis-stimulating activity in mouse B16F0 cells at 25 uM after 72 hrs by spectrophotometry relative to control; format: functional; method in brief: as §3
B16-F0 [8] = experiment: Intracellular melanogenesis-stimulating activity in mouse B16F0 cells at 12.5 uM after 72 hrs by spectrophotometry relative to control; format: functional; method in brief: as §3
B16-F0 [9] = experiment: Extracellular melanogenesis-stimulating activity in mouse B16F0 cells at 6.25 uM after 72 hrs by spectrophotometry relative to control; format: functional; method in brief: as §1
[10] = Cytotoxicity against mouse B16F0 cells assessed as cell viability at 100 uM after 72 hrs by MTT assay; format: cell-based; conditions: read-out: Activity; method in brief: as §2
B16-F0 [11] = experiment: Intracellular melanogenesis-stimulating activity in mouse B16F0 cells at 100 uM after 72 hrs by spectrophotometry relative to control; format: functional
B16-F0 [12] = experiment: Intracellular melanogenesis-stimulating activity in mouse B16F0 cells at 10 uM after 72 hrs by spectrophotometry relative to control; format: functional
B16-F0 [13] = experiment: Extracellular melanogenesis-stimulating activity in mouse B16F0 cells at 200 uM after 72 hrs by spectrophotometry relative to control; format: functional; method in brief: as §1
B16-F0 [14] = experiment: Extracellular melanogenesis-stimulating activity in mouse B16F0 cells at 10 uM after 72 hrs by spectrophotometry relative to control; format: functional; method in brief: as §1
[15] = Cytotoxicity against mouse B16F0 cells assessed as cell viability at 10 uM after 72 hrs by MTT assay; format: cell-based; conditions: read-out: Activity; method in brief: as §2
B16-F0 [16] = experiment: Intracellular melanogenesis-stimulating activity in mouse B16F0 cells after 72 hrs by spectrophotometry relative to control; format: functional, cell-based; method in brief: as §3
B16-F0 [17] = experiment: Extracellular melanogenesis-stimulating activity in mouse B16F0 cells at 100 uM after 72 hrs by spectrophotometry relative to control; format: functional; method in brief: as §1
B16-F0 [18] = experiment: Intracellular melanogenesis-stimulating activity in mouse B16F0 cells at 200 uM after 72 hrs by spectrophotometry relative to control; format: functional
[19] = Cytotoxicity against mouse B16F0 cells assessed as cell viability at 200 uM after 72 hrs by MTT assay; format: cell-based; conditions: read-out: Activity; method in brief: as §2
[20] = Cytotoxicity against mouse B16F0 cells assessed as cell viability at 50 uM after 72 hrs by MTT assay; format: cell-based; conditions: read-out: Activity; method in brief: as §2
B16-F0 [21] = experiment: Intracellular melanogenesis-stimulating activity in mouse B16F0 cells at 50 uM after 72 hrs by spectrophotometry relative to control; format: functional; method in brief: as §3
B16-F0 [22] = experiment: Extracellular melanogenesis-stimulating activity in mouse B16F0 cells at 50 uM after 72 hrs by spectrophotometry relative to control; format: functional; method in brief: as §1
B16-F0 [23] = experiment: Induction of melanogenesis-stimulating activity in mouse B16F0 cells assessed as increase in MITF protein expression at 3.1 to 12.5 uM after 72 hrs by Western blotting analysis; format: functional, cell-based
Method in brief: (§4)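 B16 cells were treated for 72 h at 0–12.5 µM and lysed in RIPA with protease inhibitors (0 °C, 30 min). Lanes held 10 µg protein on 10% SDS–PAGE, transferred to PVDF and blocked with 2% BSA/TBST at 4 °C overnight. Primaries ran 2 h: MITF 1:1000, tyrosinase, TRP-1 and p-p38 1:200, TRP-2 and p38 1:100. HRP secondary was 1:5000 for 2 h, with ECL densitometry. GAPDH blotted; three independent experiments.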

B16-F0 [24] = experiment: Induction of melanogenesis-stimulating activity in mouse B16F0 cells assessed as increase in TRP-2 protein expression at 3.1 to 12.5 uM after 72 hrs by Western blotting analysis; format: functional, cell-based; method in brief: as §4
B16-F0 [25] = experiment: Induction of melanogenesis-stimulating activity in mouse B16F0 cells assessed as increase in tyrosinase protein expression at 3.1 to 12.5 uM after 72 hrs by Western blotting analysis; format: functional, cell-based; method in brief: as §4
B16-F0 [26] = experiment: Induction of melanogenesis-stimulating activity in mouse B16F0 cells assessed as increase in p-p38 MAPK level at 3.1 to 12.5 uM after 72 hrs by Western blotting analysis; format: functional, cell-based; method in brief: as §4
B16-F0 [27] = experiment: Induction of melanogenesis-stimulating activity in mouse B16F0 cells assessed as increase in TRP-1 protein expression at 3.1 to 12.5 uM after 72 hrs by Western blotting analysis; format: functional, cell-based; method in brief: as §4
B16-F0 [28] = experiment: Induction of melanogenesis-stimulating activity in mouse B16F0 cells assessed as increase in p38-MAPK protein expression after 72 hrs by Western blotting analysis; format: functional, cell-based; method in brief: as §4
B16-F0 [29] = experiment: Induction of melanogenesis-stimulating activity in mouse B16F0 cells assessed as increase in tyrosinase protein expression after 72 hrs by Western blotting analysis; format: functional, cell-based; method in brief: as §4
B16-F0 [30] = experiment: Induction of melanogenesis-stimulating activity in mouse B16F0 cells assessed as increase in TRP-1 protein expression after 72 hrs by Western blotting analysis; format: functional, cell-based; method in brief: as §4
B16-F0 [31] = experiment: Induction of melanogenesis-stimulating activity in mouse B16F0 cells assessed as increase in p-p38 MAPK level after 72 hrs by Western blotting analysis; format: functional, cell-based; method in brief: as §4
B16-F0 [32] = experiment: Induction of melanogenesis-stimulating activity in mouse B16F0 cells assessed as increase in TRP-2 protein expression after 72 hrs by Western blotting analysis; format: functional, cell-based; method in brief: as §4
B16-F0 [33] = experiment: Induction of melanogenesis-stimulating activity in mouse B16F0 cells assessed as increase in MITF protein expression after 72 hrs by Western blotting analysis; format: functional, cell-based; method in brief: as §4

Structure (SMILES) | Activity (B16-F0 [1]) | viability at 72 h, 12.5 µM [2] | Activity (B16-F0 [3]) | viability at 72 h, 25 µM [4] | Activity (B16-F0 [5]) | viability at 72 h, 6.25 µM [6] | Activity (B16-F0 [7]) | Activity (B16-F0 [8]) | Activity (B16-F0 [9]) | further results
COc1cc(O)c2c(=O)c(OC)c(-c3ccc(O)c(O)c3)oc2c1 | 304.3% | 60.4% | 265.5% | 54.1% | 134% | 80.4% | 187.6% | 171.2% | 222.8% | 
O=c1c(O[C@@H]2O[C@H](CO)[C@@H](O[C@@H]3O[C@H](CO)[C@@H](O)[C@H](O)[C@H]3O)[C@H](O)[C@H]2O)c(-c2ccc(O)c(O)c2)oc2cc(O)cc(O)c12 |  |  |  |  |  |  |  |  |  | viability at 72 h, 100 µM [10]: 93.2%; Activity (B16-F0 [11]): 126.8%; Activity (B16-F0 [12]): 102.6%; Activity (B16-F0 [13]): 85.2%; Activity (B16-F0 [14]): 83.3%; viability at 72 h, 10 µM [15]: 99.6%; Activity (B16-F0 [16]): Dose-dependent effect; Activity (B16-F0 [17]): 91%; Activity (B16-F0 [18]): 176%; viability at 72 h, 200 µM [19]: 81.1%
O=c1c(O[C@@H]2O[C@H](CO)[C@@H](O[C@@H]3O[C@H](CO)[C@@H](O)[C@H](O)[C@H]3O)[C@H](O)[C@H]2O)c(-c2ccc(O[C@@H]3O[C@H](CO)[C@@H](O)[C@H](O)[C@H]3O)c(O)c2)oc2cc(O)cc(O)c12 |  |  |  |  |  |  |  |  |  | viability at 72 h, 100 µM [10]: 86.8%; Activity (B16-F0 [11]): 151.5%; Activity (B16-F0 [12]): 137%; Activity (B16-F0 [13]): 125.5%; Activity (B16-F0 [14]): 99.7%; viability at 72 h, 10 µM [15]: 90%; Activity (B16-F0 [16]): Dose-dependent effect; Activity (B16-F0 [17]): 116%; Activity (B16-F0 [18]): 190.5%; viability at 72 h, 200 µM [19]: 74.8%
CC(=O)Oc1c(-c2ccc(O)c(O)c2)oc2cc(O)cc(O)c2c1=O | 87.6% | 110% | 102.6% | 120% |  |  | 114.3% | 99% |  | viability at 72 h, 50 µM [20]: 110%; Activity (B16-F0 [21]): 104.6%; Activity (B16-F0 [22]): 126.6%
CC(=O)OC[C@H]1O[C@@H](Oc2c(-c3ccc(O)c(O)c3)oc3cc(O)cc(O)c3c2=O)[C@H](OC(C)=O)[C@@H](OC(C)=O)[C@@H]1OC(C)=O | 89.3% | 114% | 101.5% | 102% |  |  | 121.4% | 122.4% |  | viability at 72 h, 50 µM [20]: 104%; Activity (B16-F0 [21]): 148.4%; Activity (B16-F0 [22]): 96.1%
COc1c(-c2ccc(O)c(O)c2)oc2cc(O)cc(O)c2c1=O [3-O-METHYLQUERCETIN] | 124.1% | 98.2% | 130.8% | 88.1% |  |  | 146.5% | 137% |  | Activity (B16-F0 [23]): inactive; Activity (B16-F0 [24]): Active; Activity (B16-F0 [25]): Active; viability at 72 h, 50 µM [20]: 74.4%; Activity (B16-F0 [21]): 157.3%; Activity (B16-F0 [26]): inactive; Activity (B16-F0 [27]): Active; Activity (B16-F0 [22]): 224.9%
COc1cc(O)c2c(=O)c(OC)c(-c3ccc(OC)c(O)c3)oc2c1 [AYANIN] | 228% | 102% | 298.7% | 90.2% | 127.7% | 95.3% | 203.4% | 181.4% | 225.5% | Activity (B16-F0 [28]): inactive; Activity (B16-F0 [29]): Dose-dependent effect; Activity (B16-F0 [30]): Dose-dependent effect; Activity (B16-F0 [31]): Dose-dependent effect; Activity (B16-F0 [32]): Dose-dependent effect; Activity (B16-F0 [33]): Dose-dependent effect
O=c1c(O[C@@H]2O[C@H](CO)[C@@H](O)[C@H](O)[C@H]2O)c(-c2ccc(O)c(O)c2)oc2cc(O)cc(O)c12 [ISOQUERCETIN] |  |  |  |  |  |  |  |  |  | viability at 72 h, 100 µM [10]: 80.9%; Activity (B16-F0 [11]): 157.1%; Activity (B16-F0 [12]): 116.3%; Activity (B16-F0 [13]): 86.1%; Activity (B16-F0 [14]): 91%; viability at 72 h, 10 µM [15]: 105%; Activity (B16-F0 [16]): Dose-dependent effect; Activity (B16-F0 [17]): 85.1%; Activity (B16-F0 [18]): 206.9%; viability at 72 h, 200 µM [19]: 68.4%
COc1cc(O)c2c(=O)c(O)c(-c3ccc(OC)c(O)c3)oc2c1 [OMBUINE] | 98% | 101% | 100.1% | 101% | 110.2% | 99.7% | 100.5% | 106.1% | 100.5% | 
COc1cc(O)c2c(=O)c(O)c(-c3ccc(O)c(O)c3)oc2c1 [RHAMNETIN] | 105.2% | 99.4% | 114.3% | 91.6% | 102.4% | 92.7% | 75.8% | 87.6% | 105.5% | 
COc1ccc(-c2oc3cc(O)cc(O)c3c(=O)c2O)cc1O [TAMARIXETIN] | 95.1% | 103% | 97.9% | 101% | 125.6% | 104% | 106.9% | 133.5% | 97.5% | 
